This is an account of results in ChEMBL document CHEMBL1136706, “Synthesis and evaluation of a novel series of farnesyl protein transferase inhibitors as non-peptidic CAAX tetrapeptide analogues” (Bioorg Med Chem Lett, 2003).

The subject of one assay is DLD-1. Put plainly: Concentration required to inhibit 50% of farnesylation of H-Ras in DLD-1 cells. As to conditions: Homo sapiens. Format: functional, cell-based.
The target in assay [1] is Protein farnesyltransferase (Bos taurus, UniProt P29702+P49355). As to the kind of experiment: Inhibit of purified bovine Farnesyl protein transferase. Format: protein-complex assay. An outline of the steps: (§1)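 Isolated-enzyme inhibition assays (FPTase, and GGPTase I for the GGPTase lines) were run by a previously published method, with n=2 determinations per compound. The read-out is the IC50 in nM.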

The nature of assay [2]: Concentration required to inhibit 50% of GGPTase enzyme activity. An outline of the steps:
as §1

The term IC50 denotes the point on the concentration scale where inhibition reaches its midpoint. Consider `N#Cc1ccc(Cn2cncc2CN(c2ccc(N3CCN(C(=O)c4ccc(Cl)s4)CC3)cc2)S(=O)(=O)c2ccccc2)cc1`, for which half-maximal inhibition with DLD-1 (IC50) was put at 200 nM.
As to `N#Cc1ccc(Cn2cncc2CN(Cc2cccc(F)c2)c2ccc(N3CCN(C(=O)c4ccc(Cl)s4)CC3)cc2)cc1`, 20 nM corresponded to half-maximal inhibition in assay [1] (IC50). In other words, the double-digit nanomolar range.
On the same count and under the same terms, with `O=C(c1ccc(Cl)s1)N1CCN(c2ccc(N(Cc3cnc[nH]3)S(=O)(=O)c3ccccc3)cc2)CC1` the figure was 600 nM.
For `COc1cccc(C(=O)N(Cc2cncn2Cc2ccc(C#N)cc2)c2ccc(N3CCN(C(=O)c4ccc(Cl)s4)CC3)cc2)c1`, the concentration for half-maximal inhibition (IC50) came out at 7 nM in the assay with DLD-1, 700 nM in assay [2] and 2 nM in assay [1].
For `O=S(=O)(c1ccccc1)N(Cc1c[nH]cn1)c1ccc(N2CCN(C(=S)Nc3ccccc3)CC2)cc1`, the results for the IC50 in assay [2] and in assay [1] were greater than 1000 nM and 600 nM, respectively.
In the case of `N#Cc1ccc(Cn2cncc2CN(C(=O)c2ccccc2)c2ccc(N3CCN(C(=O)c4ccc(Cl)s4)CC3)cc2)cc1`, the IC50 in the assay with DLD-1 is 3 nM; in assay [2], greater than 1000 nM.
`O=C(NC1CCCCC1)N1CCN(c2ccc(N(Cc3cnc[nH]3)S(=O)(=O)c3ccccc3)cc2)CC1` came in with an IC50 in assay [1] of 1000 nM.
In the case of `O=S(=O)(c1ccccc1)N(Cc1c[nH]cn1)c1ccc(N2CCN(C(=S)NCCc3ccccc3)CC2)cc1`, the IC50 in assay [2] was greater than 1000 nM; in assay [1] it was 100 nM.
For the molecule `COc1ccccc1C(=O)N(Cc1cncn1Cc1ccc(C#N)cc1)c1ccc(N2CCN(C(=O)c3ccc(Cl)s3)CC2)cc1`, the IC50 in the assay with DLD-1 was greater than 10000 nM; in assay [1], 2 nM.
Consider `CC(C)C/N=C(\S)N1CCN(c2ccc(N(Cc3c[nH]cn3)S(=O)(=O)c3ccccc3)cc2)CC1`, for which the IC50 is 800 nM with DLD-1 and greater than 1000 nM in assay [2].
`O=C(NCc1ccccc1)N1CCN(c2ccc(N(Cc3cnc[nH]3)S(=O)(=O)c3ccccc3)cc2)CC1` came in with a half-inhibitory concentration (IC50) in assay [1] of 600 nM.
`O=S(=O)(c1ccccc1)N(Cc1c[nH]cn1)c1ccc(N2CCN(C(=S)NCc3ccccc3)CC2)cc1`: the IC50 in assay [2] is greater than 1000 nM; in assay [1] it was 60 nM.
The molecule `N#Cc1ccc(Cn2cncc2CN(C(=O)c2ccccc2F)c2ccc(N3CCN(C(=O)c4ccc(Cl)s4)CC3)cc2)cc1` returned a concentration for half-maximal inhibition (IC50) with DLD-1 of 20 nM.
In the case of `COc1ccc(C(=O)N(Cc2cncn2Cc2ccc(C#N)cc2)c2ccc(N3CCN(C(=O)c4ccc(Cl)s4)CC3)cc2)cc1`, the IC50 with DLD-1 stood at 80 nM; in assay [1] it was 2 nM.
For `N#Cc1ccc(Cn2cncc2CN(C(=O)c2cccc(Cl)c2)c2ccc(N3CCN(C(=O)c4ccc(Cl)s4)CC3)cc2)cc1`, the values for the IC50 (in the assay on DLD-1; in assay [2]; in assay [1]) were 2 nM, greater than 1000 nM and 2 nM, respectively.
Regarding `O=S(=O)(c1ccccc1)N(Cc1c[nH]cn1)c1ccc(N2CCN(C(=S)NCC3CCCCC3)CC2)cc1`, the 50% inhibitory concentration (IC50) in assay [2] is greater than 1000 nM; in assay [1] it was 30 nM.
Regarding `N#Cc1ccc(Cn2cncc2CN(C(=O)c2cccc(F)c2)c2ccc(N3CCN(C(=O)c4ccc(Cl)s4)CC3)cc2)cc1`, the values for the IC50 (in the assay on DLD-1; in assay [2]) were 6 nM and greater than 1000 nM, respectively.
Turning to `N#Cc1ccc(Cn2cncc2CNc2ccc(N3CCN(C(=O)c4ccc(Cl)s4)CC3)cc2)cc1`, the half-maximal inhibitory concentration (IC50) in assay [1] was found to be 70 nM. That is a double-digit nanomolar value.
With `O=S(=O)(c1ccccc1)N(Cc1c[nH]cn1)c1ccc(N2CCN(C(=S)NC3CCCCC3)CC2)cc1`, the figures for the IC50 (with DLD-1; in assay [2]; in assay [1]) were 1000 nM, greater than 1000 nM and 20 nM, respectively.
`N#Cc1ccc(Cn2cncc2CN(Cc2ccc(F)cc2)c2ccc(N3CCN(C(=O)c4ccc(Cl)s4)CC3)cc2)cc1` gave a concentration for half-maximal inhibition (IC50) in assay [1] of 70 nM. That is a double-digit nanomolar value.
On the same count and under the same terms, with `O=C(Nc1ccccc1)N1CCN(c2ccc(N(Cc3cnc[nH]3)S(=O)(=O)c3ccccc3)cc2)CC1` the figure was 1000 nM.
